Assay results as given in ChEMBL document CHEMBL1141165, “Novel 8-substituted dipyridodiazepinone inhibitors with a broad-spectrum of activity against HIV-1 strains resistant to non-nucleoside reverse transcriptase inhibitors” (J Med Chem, 2005).

What was measured:
[1] = target: T1, Human immunodeficiency virus type 1 reverse transcriptase (Human immunodeficiency virus 1, UniProt Q72547, K103N/Y181C); test: Inhibitory activity of compound dissolved in DMSO was determined against HIV-1 (K103N/Y181C) mutant reverse transcriptase (1-2 nM) by using [3H]-dGTP (71 nM) as substrate, 50 mM Tris/HCl buffer, pH 7.8, incubated for 1 hr at 37 degrees C
In short: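 RT at ≈3 nM preincubated 15 min at room temperature with inhibitor, then substrate added. Final mix: 50 mM Tris/HCl pH 7.8, 60 mM NaCl, 2 mM MgCl2, 6 mM DTT, 2 mM GSH, 0.02% Chaps, 3% DMSO, 179 nM poly rC, 18 nM biotin-dG15, 288 nM dGTP, 71 nM 3H-dGTP, 1–2 nM enzyme, inhibitor 10 μM–0.5 nM. Reaction 1 h at 37 °C, quenched with EDTA plus streptavidin SPA beads, CsCl added, scintillation counted.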

[2] = target: T1, Human immunodeficiency virus type 1 reverse transcriptase; test: Effective concentration towards HIV-1 K103N/Y181C mutant reverse transcriptase activity by 50% measured in cellular assay
In short: (§1)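 C8166 T-lymphocytes infected at MOI 0.001 with HIV-1 carrying wild-type or mutant RT, then grown 3 days with serial compound dilutions in RPMI 1640 + 10% FBS, 10 μg/mL gentamycin, 10 μM β-mercaptoethanol (also the diluent). Supernatant pooled from eight replica wells; extracellular p24 measured by HIV-1 p24 antigen kit.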

[3] = target: T2, Human immunodeficiency virus type 1 reverse transcriptase (Human immunodeficiency virus 1, UniProt Q72547); test: Effective concentration towards HIV-1 wild type reverse transcriptase activity by 50% measured in cellular assay
In short: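 C8166 T-lymphocytes infected at MOI 0.001 with wild-type HIV-1, then cultured 3 days with serial compound dilutions in RPMI 1640 containing 10% FBS, gentamycin and 10 μM β-mercaptoethanol. Supernatants pooled from eight replicate wells. Extracellular p24 measured by antigen immunoassay.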

[4] = target: T2, Human immunodeficiency virus type 1 reverse transcriptase; test: Inhibitory activity of compound dissolved in DMSO was determined against HIV-1 wild type reverse transcriptase (1-2 nM) by using [3H]dGTP (71 nM) as substrate, 50 mM Tris/HCl buffer, pH 7.8, incubated for 1 h at 37 degrees C
In short: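 Wild-type RT preincubated 15 min at room temperature with inhibitor. Final reaction: Tris/HCl 50 mM pH 7.8, NaCl 60 mM, MgCl2 2 mM, DTT 6 mM, GSH 2 mM, Chaps 0.02%, DMSO 3%, poly rC 179 nM, biotin-dG15 18 nM, dGTP 288 nM, 3H-dGTP 71 nM, enzyme 1–2 nM, inhibitor 10 μM–0.5 nM. Run 1 h at 37 °C, EDTA-quenched, read with streptavidin SPA beads.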

C8166 [5] = test: Inhibition of HIV replication in T-lymphocyte cell line C8166 infected with V106A mutant reverse transcriptase upon incubation with the compound for 3 days; format: functional, Homo sapiens; in short: as §1
C8166 [6] = test: Inhibition of HIV replication in T-lymphocyte cell line C8166 infected with K103N/L100I mutant reverse transcriptase upon incubation with the compound for 3 days; format: functional, Homo sapiens; in short: as §1
C8166 [7] = test: Inhibition of HIV replication in T-lymphocyte cell line C8166 infected with K103N/V108I mutant reverse transcriptase upon incubation with the compound for 3 days; format: functional, Homo sapiens; in short: as §1
C8166 [8] = test: Inhibition of HIV replication in T-lymphocyte cell line C8166 infected with Y188L mutant reverse transcriptase upon incubation with the compound for 3 days; format: functional, Homo sapiens; in short: as §1
C8166 [9] = test: Inhibition of HIV replication in T-lymphocyte cell line C8166 infected with K103N/P225H mutant reverse transcriptase upon incubation with the compound for 3 days; format: functional, Homo sapiens; in short: as §1
[10] = Steady state volume of distribution is determined in dog after intravenous administration 1 mg/kg; format: ADME, organism-based, Canis lupus familiaris; set-up: dose 1 mg/kg, route intravenous; conditions: in vivo, read-out: Vss
In short: (§2)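 Intravenous bolus at 1 mg/kg to overnight-fasted male Sprague-Dawley rats, beagle dogs or rhesus monkeys. Vehicle: N,N-dimethylacetamide/0.9% aqueous NaCl (30:70). Animals restrained during sampling. Plasma extracts analysed by HPLC. Parameters derived by noncompartmental analysis.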

[11] = Clearance is determined in dog after intravenous administration at 1 mg/kg; format: ADME, organism-based, Canis lupus familiaris; set-up: dose 1 mg/kg, route intravenous; conditions: in vivo; in short: as §2
Cytochrome P450 1A2 = target: T3, Cytochrome P450 1A2 (Homo sapiens, UniProt P05177); test: Inhibitory concentration (1.5 mM) against human CYP450 1A2 dissolved in acetonitrile/methanol
T3 sequence (P05177 whole entry): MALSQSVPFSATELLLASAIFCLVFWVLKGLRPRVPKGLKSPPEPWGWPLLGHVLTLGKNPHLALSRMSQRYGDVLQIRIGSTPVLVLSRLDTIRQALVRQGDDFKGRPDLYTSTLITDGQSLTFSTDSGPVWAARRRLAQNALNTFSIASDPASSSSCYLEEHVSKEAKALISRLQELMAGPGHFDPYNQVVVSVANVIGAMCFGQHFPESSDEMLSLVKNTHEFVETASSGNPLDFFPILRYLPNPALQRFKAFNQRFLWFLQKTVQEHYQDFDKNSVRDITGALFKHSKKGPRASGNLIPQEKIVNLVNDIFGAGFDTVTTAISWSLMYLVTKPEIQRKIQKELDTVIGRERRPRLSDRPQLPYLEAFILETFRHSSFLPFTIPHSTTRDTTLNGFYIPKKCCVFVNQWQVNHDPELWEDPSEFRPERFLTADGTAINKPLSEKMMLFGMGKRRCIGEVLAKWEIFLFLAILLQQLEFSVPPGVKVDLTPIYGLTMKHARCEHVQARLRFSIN

[12] = Half-life is determined in monkey after intravenous administration at 1 mg/kg; format: ADME, organism-based; set-up: dose 1 mg/kg, route intravenous; conditions: cercopithecidae, in vivo; in short: as §2
Cytochrome P450 2C9 = Cytochrome P450 2C9 (Homo sapiens, UniProt P11712)
[13] = Half-life is determined in dog after intravenous administration 1 mg/kg; format: ADME, organism-based, Canis lupus familiaris; set-up: dose 1 mg/kg, route intravenous; conditions: in vivo; in short: as §2
[14] = Bioavailability is determined in dog after oral administration 5 mg/kg; conditions: in vivo
[15] = Half-life is determined in rat after intravenous administration at 1 mg/kg; format: ADME, organism-based; set-up: dose 1 mg/kg, route intravenous; conditions: in vivo; in short: as §2
[16] = Concentration maximum is determined in dog after oral administration 5 mg/kg; conditions: in vivo
[17] = Maximum concentration is determined in monkey after oral administration at 5 mg/kg; conditions: cercopithecidae, in vivo
[18] = Bioavailability is determined in rat after oral administration at 5 mg/kg; conditions: in vivo
Caco-2 = test: Caco-2 permeability upon incubation at 37 degrees C for 180 minutes; format: functional, Homo sapiens
In short: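 Cells grown on 12-well Transwell membranes and exposed to test solution for 180 min at 37 °C. Receiving-side (basolateral, A to B) samples analysed by HPLC. Apparent permeability = (ΔQ/Δt)/(A·C0), where ΔQ/Δt is the transport rate, A the monolayer area and C0 the initial donor concentration.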

[19] = Area under curve is determined in monkey after oral administration at 5 mg/kg; conditions: cercopithecidae, in vivo
[20] = Steady state volume of distribution in rat after intravenous administration 1 mg/kg; format: ADME, organism-based; set-up: dose 1 mg/kg, route intravenous; conditions: in vivo, read-out: Vss; in short: as §2
[21] = Area under curve is determined in dog after oral administration 5 mg/kg; conditions: in vivo
[22] = Steady state volume of distribution is determined in monkey after intravenous administration at 1 mg/kg; format: ADME, organism-based; set-up: dose 1 mg/kg, route intravenous; conditions: cercopithecidae, in vivo, read-out: Vss; in short: as §2
[23] = Bioavailability is determined in monkey after oral administration at 5 mg/kg; conditions: cercopithecidae, in vivo
Cytochrome P450 2D6 = Cytochrome P450 2D6 (Homo sapiens, UniProt P10635); test: Inhibitory concentration (1.5 mM) against human CYP450 2D6 dissolved in acetonitrile/methanol
[24] = Clearance is determined in monkey after intravenous administration 1 mg/kg; format: ADME, organism-based; set-up: dose 1 mg/kg, route intravenous; conditions: cercopithecidae, in vivo; in short: as §2
Cytochrome P450 2C19 = Cytochrome P450 2C19 (Homo sapiens, UniProt P33261); test: Inhibitory concentration (1.5 mM) against human CYP450 2C19 dissolved in acetonitrile/methanol
Cytochrome P450 3A4 [25] = target: T4, Cytochrome P450 3A4 (Homo sapiens, UniProt P08684)
Cytochrome P450 3A4 [26] = target: T4, Cytochrome P450 3A4; test: Inhibitory concentration (1.5 mM) against human CYP450 3A4 dissolved in acetonitrile/methanol using 7-Benzyloxy-quinoline (BQ) as fluorogenic substrate
in vitro = conditions: male, human, liver microsomes
[27] = Area under curve is determined in rat after oral administration at 5 mg/kg; conditions: in vivo
[28] = Clearance is determined in rat after intravenous administration at 1 mg/kg; format: ADME, organism-based; set-up: dose 1 mg/kg, route intravenous; conditions: in vivo; in short: as §2
[29] = Concentration maximum is determined in rat after oral administration at 5 mg/kg; conditions: in vivo

T4 sequence (P08684 whole entry): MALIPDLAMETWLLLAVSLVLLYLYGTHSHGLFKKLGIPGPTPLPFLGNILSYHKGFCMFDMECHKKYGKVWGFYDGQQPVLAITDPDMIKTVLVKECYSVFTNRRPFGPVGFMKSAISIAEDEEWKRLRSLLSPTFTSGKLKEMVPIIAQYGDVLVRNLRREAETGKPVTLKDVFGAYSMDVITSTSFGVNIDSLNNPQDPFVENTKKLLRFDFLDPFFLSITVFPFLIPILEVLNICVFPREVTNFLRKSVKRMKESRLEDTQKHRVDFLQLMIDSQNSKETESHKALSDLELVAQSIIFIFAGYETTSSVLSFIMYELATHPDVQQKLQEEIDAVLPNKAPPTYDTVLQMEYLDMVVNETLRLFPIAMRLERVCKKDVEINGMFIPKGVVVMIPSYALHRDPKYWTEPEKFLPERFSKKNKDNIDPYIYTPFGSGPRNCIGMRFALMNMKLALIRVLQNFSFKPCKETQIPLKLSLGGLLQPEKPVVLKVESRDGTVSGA
Cytochrome P450 2C19, sequence (P33261 whole entry): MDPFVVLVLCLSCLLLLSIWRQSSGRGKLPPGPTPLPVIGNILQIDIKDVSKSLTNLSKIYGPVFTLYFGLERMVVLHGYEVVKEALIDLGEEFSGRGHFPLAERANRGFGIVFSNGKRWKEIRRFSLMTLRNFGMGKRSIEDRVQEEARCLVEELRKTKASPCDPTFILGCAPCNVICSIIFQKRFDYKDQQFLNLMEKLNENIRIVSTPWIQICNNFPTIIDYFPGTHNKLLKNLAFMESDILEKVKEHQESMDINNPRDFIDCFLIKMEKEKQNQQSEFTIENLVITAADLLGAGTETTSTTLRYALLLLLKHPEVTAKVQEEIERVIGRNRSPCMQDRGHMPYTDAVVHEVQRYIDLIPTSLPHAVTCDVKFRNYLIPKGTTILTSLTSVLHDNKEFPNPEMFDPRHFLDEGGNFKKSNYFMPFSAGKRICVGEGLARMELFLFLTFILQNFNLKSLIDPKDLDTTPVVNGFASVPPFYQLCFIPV
Cytochrome P450 2C9, sequence (P11712 whole entry): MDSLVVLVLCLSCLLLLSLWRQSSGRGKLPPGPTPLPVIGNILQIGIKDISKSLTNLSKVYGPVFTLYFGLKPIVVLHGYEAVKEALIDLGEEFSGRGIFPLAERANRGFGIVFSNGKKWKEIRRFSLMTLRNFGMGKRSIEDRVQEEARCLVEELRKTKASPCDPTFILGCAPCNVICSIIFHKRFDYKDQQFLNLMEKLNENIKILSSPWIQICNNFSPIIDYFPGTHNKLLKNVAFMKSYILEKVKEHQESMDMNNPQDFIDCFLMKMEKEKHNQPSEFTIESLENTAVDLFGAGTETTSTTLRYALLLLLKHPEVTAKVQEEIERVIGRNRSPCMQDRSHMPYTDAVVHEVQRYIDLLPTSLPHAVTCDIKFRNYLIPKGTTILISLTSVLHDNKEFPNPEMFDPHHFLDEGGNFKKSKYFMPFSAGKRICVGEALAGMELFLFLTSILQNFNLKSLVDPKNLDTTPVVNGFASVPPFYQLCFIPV
Cytochrome P450 2D6, sequence (P10635 whole entry): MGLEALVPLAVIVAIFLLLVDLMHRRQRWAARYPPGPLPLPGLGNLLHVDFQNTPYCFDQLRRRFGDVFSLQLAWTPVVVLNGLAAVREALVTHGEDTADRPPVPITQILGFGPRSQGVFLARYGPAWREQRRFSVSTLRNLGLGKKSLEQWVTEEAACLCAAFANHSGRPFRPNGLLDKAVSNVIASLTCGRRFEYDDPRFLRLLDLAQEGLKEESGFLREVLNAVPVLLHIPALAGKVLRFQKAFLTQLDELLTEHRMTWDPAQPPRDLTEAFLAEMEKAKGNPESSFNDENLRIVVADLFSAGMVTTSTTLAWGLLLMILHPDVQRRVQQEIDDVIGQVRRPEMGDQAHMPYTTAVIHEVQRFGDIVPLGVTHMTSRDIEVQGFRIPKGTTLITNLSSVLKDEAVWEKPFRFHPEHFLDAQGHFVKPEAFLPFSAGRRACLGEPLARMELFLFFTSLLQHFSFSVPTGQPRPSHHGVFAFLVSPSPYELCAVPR

CCN1c2ncc(CCOc3ccc(C(=O)O)cc3C)cc2C(=O)N(C)c2ccc(C)nc21
IC50 [1]: 280 nM
EC50 [2]: 33 nM
EC50 [3]: 1.3 nM
IC50 [4]: 19 nM

CCc1cc(C(=O)O)ccc1OCCc1cnc2c(c1)C(=O)N(C)c1cccnc1N2CC
IC50 [1]: 430 nM
EC50 [2]: 24 nM
EC50 [3]: 2.2 nM
IC50 [4]: 19 nM

CCN1c2ncc(CCOc3ccc(C(=O)O)cc3C)cc2C(=O)N(C)c2ccc(F)nc21
Antiviral activity (C8166 [5]): 27 nM
Antiviral activity (C8166 [6]): 3 nM
IC50 [1]: 150 nM
Antiviral activity (C8166 [7]): 4 nM
EC50 [2]: 14 nM
EC50 [3]: 1.5 nM
Antiviral activity (C8166 [8]): 27 nM
IC50 [4]: 15 nM
Antiviral activity (C8166 [9]): 2 nM

CCN1c2ncc(CCOc3ccc(C(=O)O)cc3C)cc2C(=O)N(C)c2ccc(OC)nc21
IC50 [1]: 300 nM
EC50 [2]: 15 nM
EC50 [3]: 1.9 nM
IC50 [4]: 15 nM

CCN1c2ncc(CCOc3cccc4c(C(=O)O)cccc34)cc2C(=O)N(C)c2cccnc21
IC50 [1]: 550 nM
IC50 [4]: 60 nM

CCN1c2ncc(CCOc3ccc4cc(C(=O)O)ccc4c3)cc2C(=O)N(C)c2cccnc21
IC50 [1]: 1100 nM
IC50 [4]: 14 nM

CCN1c2ncc(CCOc3ccc(C(=O)O)cc3C)cc2C(=O)N(C)c2cccnc21
Vd [10]: 2.5 L/kg
clearance [11]: 10 mL/min/kg
Antiviral activity (C8166 [5]): 36 nM
IC50 (Cytochrome P450 1A2): > 30000 nM
Antiviral activity (C8166 [6]): 4 nM
half-life [12]: 1.3 h
IC50 [1]: 221 nM
IC50 (Cytochrome P450 2C9): 10000 nM
half-life [13]: 5.9 h
bioavailability [14]: 115%
Antiviral activity (C8166 [7]): 5 nM
half-life [15]: 11 h
Cmax [16]: 16 µM
Cmax [17]: 1.5 µM
bioavailability [18]: 46%
Caco-2 A-B (Caco-2): 2.75e-05 cm/s
AUC [19]: 3.4 uMh
Vd [20]: 4.6 L/kg
EC50 [2]: 15 nM
AUC [21]: 20 uMh
EC50 [3]: 1.6 nM
Vd [22]: 1 L/kg
bioavailability [23]: 43%
IC50 (Cytochrome P450 2D6): > 30000 nM
clearance [24]: 24 mL/min/kg
IC50 (Cytochrome P450 2C19): 2000 nM
Antiviral activity (C8166 [8]): 172 nM
IC50 (Cytochrome P450 3A4 [25]): 24000 nM
IC50 (Cytochrome P450 3A4 [26]): > 30000 nM
IC50 [4]: 17 nM
half-life at 10 µM (in vitro): 2.23 h
AUC [27]: 12 uMh
clearance [28]: 7.1 mL/min/kg
Cmax [29]: 6.5 µM
Antiviral activity (C8166 [9]): 5 nM

CCN1c2ncc(CCOc3ccc(C(=O)O)cc3Br)cc2C(=O)N(C)c2cccnc21
IC50 [1]: 300 nM
EC50 [2]: 35 nM
EC50 [3]: 3.2 nM
IC50 [4]: 18 nM

CCN1c2ncc(CCOc3ccc(C(=O)O)cc3)cc2C(=O)N(C)c2cccnc21
IC50 [1]: 4480 nM
EC50 [2]: 162 nM
EC50 [3]: 3.3 nM
IC50 [4]: 95 nM
half-life at 10 µM (in vitro): 1.27 h

CCN1c2ncc(CCOc3ccc(C(=O)O)c4ccccc34)cc2C(=O)N(C)c2cccnc21
IC50 [1]: 194 nM
IC50 [4]: 27 nM

CCN1c2ncc(CCOc3ccc(CCC(=O)O)cc3C)cc2C(=O)N(C)c2cccnc21
IC50 [1]: 200 nM
Caco-2 A-B (Caco-2): 4.69e-05 cm/s
EC50 [2]: 101 nM
EC50 [3]: 5.5 nM
IC50 [4]: 22 nM
half-life at 10 µM (in vitro): 3.43 h

CCN1c2ncc(CCOc3ccc(C(=O)O)cc3C)cc2C(=O)N(C)c2ccc(Cl)nc21
IC50 [1]: 64 nM
EC50 [2]: 8.1 nM
EC50 [3]: 1.6 nM
IC50 [4]: 10 nM

CCN1c2ncc(CCOc3ccc(CC(=O)O)cc3C)cc2C(=O)N(C)c2cccnc21
IC50 [1]: 370 nM
Caco-2 A-B (Caco-2): 1.84e-05 cm/s
EC50 [2]: 139 nM
EC50 [3]: 12 nM
IC50 [4]: 23 nM
half-life at 10 µM (in vitro): 3.6 h

CCN1c2ncc(CCOc3ccc4c(C(=O)O)cccc4c3)cc2C(=O)N(C)c2cccnc21
IC50 [1]: 4000 nM
IC50 [4]: 63 nM
